Calls of active or inactive are those of the source. No cut-off for these calls is given here.
Key:
THP-1 = experiment: Antiproliferative activity against human THP1 cells assessed as growth inhibition after 48 hrs by MTS-PMS assay; type: functional, cell-based
Method in brief: (§1)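 Cells at 2.5-5.0 × 10^4 per 200 µL were exposed to compounds (0-50 µM) for 48 h at 37 °C, 5% CO₂. MTS (2.0 mg/ml) and PMS (0.92 mg/ml), mixed 10:1, were added for 3 h at 37 °C, and A490 was read. Background was subtracted, viability was taken as a % of untreated, and IC50 was found by graphic extrapolation.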

U-937 [1] = experiment: Antiproliferative activity against human U937 cells assessed as growth inhibition after 48 hrs by MTS-PMS assay; type: functional, cell-based; method in brief: as §1
K562 = experiment: Antiproliferative activity against human K562 cells assessed as growth inhibition after 48 hrs by MTS-PMS assay; type: functional, cell-based; method in brief: as §1
[2] = Antiproliferative activity against human L-132 cells assessed as growth inhibition after 48 hrs by MTS-PMS assay; type: cell-based, L132; method in brief: as §1
[3] = Antiproliferative activity against mouse NIH/3T3 cells assessed as growth inhibition after 48 hrs by MTS-PMS assay; type: cell-based, NIH3T3; method in brief: as §1
U-937 [4] = experiment: Induction of apoptosis in human U937 cell assessed as early apoptotic cells at IC50 concentration after 24 hrs using Annexin V-FITC staining by flow cytometry relative to untreated control; type: functional
U-937 [5] = experiment: Induction of apoptosis in human U937 cell assessed as late apoptotic cells at IC50 concentration after 24 hrs using Annexin V-FITC staining by flow cytometry relative to untreated control; type: functional
U-937 [6] = experiment: Induction of apoptosis in human U937 cell assessed as formation of apoptotic bodies with membrane blebbing at IC50 concentration after 24 hrs using Hoechst 33258 staining by confocal microscopic analysis; type: functional, cell-based
U-937 [7] = experiment: Induction of apoptosis in human U937 cell assessed as pre-necrotic cells at IC50 concentration after 24 hrs using Annexin V-FITC staining by flow cytometry relative to untreated control; type: functional
[8] = Homo sapiens, THP-1, 48 h, read-out: IC50
[9] = Homo sapiens, U-937, 48 h, read-out: IC50
[10] = Homo sapiens, K562, 48 h, read-out: IC50
[11] = Homo sapiens, L132, 48 h, read-out: IC50
[12] = Mus musculus, NIH3T3, 48 h, read-out: IC50

Compound	IC50 (THP-1; [8]) [µM]	IC50 (U-937 [1]; [9]) [µM]	IC50 (K562; [10]) [µM]	IC50 (U-937 [1]; u-937)	IC50 [2, 11] [µM]	IC50 [3, 12] [µM]	other results
C=C1CC[C@@H]2[C@](C)(CO)[C@H](O)CC[C@@]2(C)[C@@H]1C/C=C1/C(=O)OC[C@H]1OC(=O)/C=C\C(=O)O	7.77	9.72	42	–	12.8	11.3	–
C=C1CC[C@@H]2[C@](C)(CO)[C@H](O)CC[C@@]2(C)[C@@H]1C/C=C1/C(=O)OC[C@H]1OC(=O)CCC(=O)O	5.84	5.47	25.3	–	8.5	10.2	Activity (U-937 [4]): 18.77%; Activity (U-937 [5]): 27.25%; Activity (U-937 [6]): Active; Activity (U-937 [7]): 2.51%
C=C1CC[C@@H]2[C@]3(C)COC(C)(C)O[C@@H]3CC[C@@]2(C)[C@@H]1C/C=C1/C(=O)OC[C@H]1OC(=O)CCCC(=O)O	26.2	15.6	36.5	–	15.1	–	–
C=C1CC[C@@H]2[C@]3(C)COC(C)(C)O[C@@H]3CC[C@@]2(C)[C@@H]1C/C=C1/C(=O)OC[C@H]1OC(=O)c1ccccc1C(=O)O	12.2	14.6	26.9	–	18.8	16	–
C=C1CC[C@@H]2[C@](C)(CO)[C@H](O)CC[C@@]2(C)[C@@H]1C/C=C1/C(=O)OC[C@H]1OC(=O)CCCC(=O)O	7.53	9.76	19.6	–	19.5	22.1	–
C=C1CC[C@@H]2[C@](C)(CO)[C@H](O)CC[C@@]2(C)[C@@H]1CCC1C(=O)OC[C@H]1OC(=O)CCCC(=O)O (stereo partly specified)	–	–	–	Not Active	–	–	IC50 (THP-1; thp-1): Not Active; IC50 (K562; k562): Not Active; IC50 ([2]; l132): Not Active; IC50 ([3]; nih3t3): Not Active
C=C1CC[C@@H]2[C@]3(C)COC(C)(C)O[C@@H]3CC[C@@]2(C)[C@@H]1C/C=C1/C(=O)OC[C@H]1OC(=O)/C=C\C(=O)O	14.8	–	–	–	31.1	–	–
C=C1CC[C@@H]2[C@](C)(CO)[C@H](O)CC[C@@]2(C)[C@@H]1C/C=C1/C(=O)OC[C@H]1O [ANDROGRAPHOLIDE]	6.69	12.9	41.9	–	53.8	44.5	–
C=C1CC[C@@H]2[C@]3(C)COC(C)(C)O[C@@H]3CC[C@@]2(C)[C@@H]1C/C=C1/C(=O)OC[C@H]1OC(=O)CCC(=O)O	10	19.5	31.4	–	21.7	36.7	–

Now from value to compound, other results behind:

IC50 (THP-1; [8]) [µM]	IC50 (U-937 [1]; [9]) [µM]	IC50 (K562; [10]) [µM]	IC50 (U-937 [1]; u-937)	Compound	IC50 [2, 11] [µM]	IC50 [3, 12] [µM]	other results
5.68	6.27	41.1	–	C=C1CC[C@@H]2[C@](C)(CO)[C@H](O)CC[C@@]2(C)[C@@H]1C/C=C1/C(=O)OC[C@H]1OC(=O)c1ccccc1C(=O)O	10.9	8.01	–
–	–	–	Not Active	C=C1CC[C@@H]2[C@](C)(CO)[C@H](O)CC[C@@]2(C)[C@@H]1CCC1C(=O)OC[C@H]1OC(=O)c1ccccc1C(=O)O (stereo partly specified)	–	–	IC50 (THP-1; thp-1): Not Active; IC50 (K562; k562): Not Active; IC50 ([2]; l132): Not Active; IC50 ([3]; nih3t3): Not Active
–	–	–	Not Active	C=C1CC[C@@H]2[C@](C)(CO)[C@H](O)CC[C@@]2(C)[C@@H]1CCC1C(=O)OC[C@H]1OC(=O)/C=C\C(=O)O (stereo partly specified)	–	–	IC50 (THP-1; thp-1): Not Active; IC50 (K562; k562): Not Active; IC50 ([2]; l132): Not Active; IC50 ([3]; nih3t3): Not Active
–	–	–	Not Active	C=C1CC[C@@H]2[C@](C)(CO)[C@H](O)CC[C@@]2(C)[C@@H]1CCC1C(=O)OC[C@H]1OC(=O)CCC(=O)O (stereo partly specified)	–	–	–

Reference: ChEMBL document CHEMBL1287702, “Synthesis, cytotoxicity, and structure-activity relationship (SAR) studies of andrographolide analogues as anti-cancer agent” (Bioorg Med Chem Lett, 2010)
